From ChEMBL document CHEMBL1152538, “Synthesis and biological evaluation of asymmetric gramicidin S analogues containing modified D-phenylalanine residues” (Bioorg Med Chem, 2009)
In brackets after ≈: the same amount, converted by molar mass. *1 amine or outer side, *2 acyl side, *3 side chain or, on linkers, in order; H or OH if unused. Where a SMILES comes first, the peptide text is derived from it. [ ]: non-standard residue; d: D form. The star is where a group is joined. X4 = O=C([C@H](Cc1ccc(N(Cc2ccccc2)Cc2ccccc2)cc1)N[*:1])[*:2]; Phe(4-NO2) = N[C@@H](Cc1ccc([N+](=O)[O-])cc1)C(=O)O; X2 = C[N+](C)(C)c1ccc(C[C@H](N[*:1])C(=O)[*:2])cc1; X3 = O=C([C@H](Cc1ccc(NCc2ccccc2)cc1)N[*:1])[*:2]; X5 = O=C(C(c1ccccc1)(c1ccccc1)c1ccccc1)*; Phe(4-NH2) = Nc1ccc(C[C@H](N)C(=O)O)cc1; X1 = O=C(C1C2CC3CC(C2)CC1C3)*; Orn = NCCC[C@H](N)C(=O)O

Experiments:
Staphylococcus aureus [1] = assay: Antibacterial activity against Staphylococcus aureus 7323 after 24 to 96 hrs by well microplate assay; format: functional
Outline: (§1)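 Strains were kept at -70 °C, grown at 30 °C on sheep-blood Columbia agar, and suspended in saline to OD595 0.1, then diluted 10×. Inoculum was added at 2 µL per 100 µL Nutrient Broth with yeast extract (2 g/400 mL). Peptide stocks were 4 g/L in ethanol, diluted to 1000 mg/L in water, then twofold in broth (64–1 mg/L). Plates were held at 30 °C for 24–96 h. MIC was the lowest concentration inhibiting growth.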

Staphylococcus aureus [2] = assay: Antibacterial activity against Staphylococcus aureus 7388 after 24 to 96 hrs by well microplate assay; format: functional; outline: as §1
Enterococcus faecalis = assay: Antibacterial activity against Enterococcus faecalis 1131 after 24 to 96 hrs by well microplate assay; format: functional; outline: as §1
Escherichia coli = assay: Antibacterial activity against Escherichia coli ATCC 25922 after 24 to 96 hrs by well microplate assay; format: functional; outline: as §1
Pseudomonas aeruginosa [3] = assay: Antibacterial activity against Pseudomonas aeruginosa AK1 after 24 to 96 hrs by well microplate assay; format: functional; outline: as §1
Pseudomonas aeruginosa [4] = assay: Antibacterial activity against Pseudomonas aeruginosa ATCC 19582 after 24 to 96 hrs by well microplate assay; format: functional; outline: as §1
Streptococcus mitis [5] = assay: Antibacterial activity against Streptococcus mitis BMS after 24 to 96 hrs by well microplate assay; format: functional; outline: as §1
Streptococcus mitis [6] = assay: Antibacterial activity against Streptococcus mitis ATCC 33399 after 24 to 96 hrs by well microplate assay; format: functional; outline: as §1
[7] = Cytotoxicity against human erythrocytes assessed as hemolysis at 1.5 mM after 4 hrs by twofold dilution assay; format: cell-based; settings: erythrocyte, 1500 µM
[8] = system: coagulase-negative Staphylococcus; assay: Antibacterial activity against coagulase-negative Staphylococcus CNS 5277 after 24 to 96 hrs by well microplate assay
[9] = system: coagulase-negative Staphylococcus; assay: Antibacterial activity against coagulase-negative Staphylococcus CNS 5115 after 24 to 96 hrs by well microplate assay
[10] = system: coagulase-negative Staphylococcus; assay: Antibacterial activity against coagulase-negative Staphylococcus CNS 7368 after 24 to 96 hrs by well microplate assay
[11] = Cytotoxicity against human erythrocytes assessed as hemolysis after 4 hrs by twofold dilution assay; format: cell-based; settings: Erythrocyte
Outline: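 Heparinised blood was spun at 1000g and 10 °C, and erythrocytes were washed three times in 0.85% saline and diluted to 1/25 packed volume. Peptide stocks were 1.5 mM in 30% DMSO/0.5 mM saline, sonicated if suspended, and twofold serially diluted in saline in triplicate rows. 1% Triton-X served as the lysis reference. Cells were incubated at 37 °C for 4 h and centrifuged, and the supernatant was read at A405 for % hemolysis.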

| SMILES | MIC (Staphylococcus aureus [1]) | MIC (Staphylococcus aureus [2]) | MIC (Enterococcus faecalis) | MIC (Escherichia coli) | MIC (Pseudomonas aeruginosa [3]) | MIC (Pseudomonas aeruginosa [4]) | MIC (Streptococcus mitis [5]) | MIC (Streptococcus mitis [6]) | MIC [8] | MIC [9] | MIC [10] | Activity [7] | EC50 [11] |
| --- | --- | --- | --- | --- | --- | --- | --- | --- | --- | --- | --- | --- | --- |
| CC(C)C[C@@H]1NC(=O)[C@H](CCCN)NC(=O)[C@H](C(C)C)NC(=O)[C@@H]2CCCN2C(=O)[C@H](Cc2ccccc2)NC(=O)[C@H](CC(C)C)NC(=O)[C@H](CCCN)NC(=O)[C@H](C(C)C)NC(=O)[C@@H]2CCCN2C(=O)[C@H](Cc2ccc(NC(=O)C3C4CC5CC(C4)CC3C5)cc2)NC1=O (stereo not given in full) (cyclo(FPV[Orn]L[Phe(4-NH2)](X1)PV[Orn]L)) | 8 mg/L (≈ 6.07 µM) | 8 mg/L (≈ 6.07 µM) | 64 mg/L (≈ 48.5 µM) | > 64 mg/L | > 64 mg/L | > 64 mg/L | 8 mg/L (≈ 6.07 µM) | 16 mg/L (≈ 12.1 µM) | 16 mg/L (≈ 12.1 µM) | 8 mg/L (≈ 6.07 µM) | 8 mg/L (≈ 6.07 µM) | Non-toxic | – |
| CC(C)C[C@@H]1NC(=O)[C@H](CCCN)NC(=O)[C@H](C(C)C)NC(=O)[C@@H]2CCCN2C(=O)[C@H](Cc2ccccc2)NC(=O)[C@H](CC(C)C)NC(=O)[C@H](CCCN)NC(=O)[C@H](C(C)C)NC(=O)[C@@H]2CCCN2C(=O)[C@H](Cc2ccc(NC(=O)C(c3ccccc3)(c3ccccc3)c3ccccc3)cc2)NC1=O (cyclo(FPV[Orn]L[Phe(4-NH2)](X5)PV[Orn]L)) | > 64 mg/L | > 64 mg/L | > 64 mg/L | > 64 mg/L | > 64 mg/L | > 64 mg/L | 64 mg/L (≈ 44.9 µM) | > 64 mg/L | > 64 mg/L | > 64 mg/L | > 64 mg/L | – | – |
| CC(C)C[C@@H]1NC(=O)[C@H](CCCN)NC(=O)[C@H](C(C)C)NC(=O)[C@@H]2CCCN2C(=O)[C@H](Cc2ccccc2)NC(=O)[C@H](CC(C)C)NC(=O)[C@H](CCCN)NC(=O)[C@H](C(C)C)NC(=O)[C@@H]2CCCN2C(=O)[C@H](Cc2ccc([N+](C)(C)C)cc2)NC1=O.[I-] (cyclo(FPV[Orn]L[X2]PV[Orn]L)) | 64 mg/L | 32 mg/L | > 64 mg/L | 64 mg/L | > 64 mg/L | > 64 mg/L | 8 mg/L | 8 mg/L | 16 mg/L | 16 mg/L | 32 mg/L | Non-toxic | 134 µM |
| CC(C)C[C@@H]1NC(=O)[C@H](CCCN)NC(=O)[C@H](C(C)C)NC(=O)[C@@H]2CCCN2C(=O)[C@H](Cc2ccccc2)NC(=O)[C@H](CC(C)C)NC(=O)[C@H](CCCN)NC(=O)[C@H](C(C)C)NC(=O)[C@@H]2CCCN2C(=O)[C@H](Cc2ccc(NCc3ccccc3)cc2)NC1=O (cyclo(FPV[Orn]L[X3]PV[Orn]L)) | > 64 mg/L | 64 mg/L (≈ 51.3 µM) | > 64 mg/L | > 64 mg/L | > 64 mg/L | > 64 mg/L | 64 mg/L (≈ 51.3 µM) | 64 mg/L (≈ 51.3 µM) | 64 mg/L (≈ 51.3 µM) | > 64 mg/L | 64 mg/L (≈ 51.3 µM) | – | – |
| CC(C)C[C@@H]1NC(=O)[C@H](CCCN)NC(=O)[C@H](C(C)C)NC(=O)[C@@H]2CCCN2C(=O)[C@H](Cc2ccccc2)NC(=O)[C@H](CC(C)C)NC(=O)[C@H](CCCN)NC(=O)[C@H](C(C)C)NC(=O)[C@@H]2CCCN2C(=O)[C@H](Cc2ccc(N(Cc3ccccc3)Cc3ccccc3)cc2)NC1=O (cyclo(FPV[Orn]L[X4]PV[Orn]L)) | > 64 mg/L | > 64 mg/L | > 64 mg/L | > 64 mg/L | > 64 mg/L | > 64 mg/L | 64 mg/L (≈ 47.9 µM) | 64 mg/L (≈ 47.9 µM) | 64 mg/L (≈ 47.9 µM) | > 64 mg/L | 64 mg/L (≈ 47.9 µM) | – | – |

Now from value to compound, other results behind:

| MIC (Staphylococcus aureus [1]) | MIC (Staphylococcus aureus [2]) | MIC (Enterococcus faecalis) | MIC (Escherichia coli) | MIC (Pseudomonas aeruginosa [3]) | MIC (Pseudomonas aeruginosa [4]) | MIC (Streptococcus mitis [5]) | MIC (Streptococcus mitis [6]) | MIC [8] | MIC [9] | MIC [10] | SMILES | Activity [7] | EC50 [11] |
| --- | --- | --- | --- | --- | --- | --- | --- | --- | --- | --- | --- | --- | --- |
| 32 mg/L (≈ 27.7 µM) | 16 mg/L (≈ 13.8 µM) | 64 mg/L (≈ 55.3 µM) | 64 mg/L (≈ 55.3 µM) | > 64 mg/L | > 64 mg/L | 8 mg/L (≈ 6.92 µM) | 32 mg/L (≈ 27.7 µM) | 16 mg/L (≈ 13.8 µM) | 32 mg/L (≈ 27.7 µM) | 16 mg/L (≈ 13.8 µM) | CC(C)C[C@@H]1NC(=O)[C@H](CCCN)NC(=O)[C@H](C(C)C)NC(=O)[C@@H]2CCCN2C(=O)[C@H](Cc2ccccc2)NC(=O)[C@H](CC(C)C)NC(=O)[C@H](CCCN)NC(=O)[C@H](C(C)C)NC(=O)[C@@H]2CCCN2C(=O)[C@H](Cc2ccc(N)cc2)NC1=O (cyclo(FPV[Orn]L[Phe(4-NH2)]PV[Orn]L)) | – | – |
| 16 mg/L (≈ 13.5 µM) | 16 mg/L (≈ 13.5 µM) | 32 mg/L (≈ 27 µM) | 64 mg/L (≈ 53.9 µM) | > 64 mg/L | > 64 mg/L | 32 mg/L (≈ 27 µM) | 32 mg/L (≈ 27 µM) | 16 mg/L (≈ 13.5 µM) | 16 mg/L (≈ 13.5 µM) | 16 mg/L (≈ 13.5 µM) | CC(C)C[C@@H]1NC(=O)[C@H](CCCN)NC(=O)[C@H](C(C)C)NC(=O)[C@@H]2CCCN2C(=O)[C@H](Cc2ccccc2)NC(=O)[C@H](CC(C)C)NC(=O)[C@H](CCCN)NC(=O)[C@H](C(C)C)NC(=O)[C@@H]2CCCN2C(=O)[C@H](Cc2ccc([N+](=O)[O-])cc2)NC1=O (cyclo(FPV[Orn]L[Phe(4-NO2)]PV[Orn]L)) | – | – |
